Laboratory results reported in publication PMC7709506 (ESMO Open, 2020).

Test: Safety and tolerability
Assay type: in vivo, human
Summary of the method: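 Open-label multicentre phase I/IIa trial in adults with advanced or metastatic solid tumours. Part 1 used 3+3 oral capsule escalation at 50–800 mg/day to define DLT and MTD. Part 2 gave tablets. Treatment continued until progression, intolerable AE or study end, with dose decisions by a safety monitoring board. AEs of special interest were monitored. The safety population was all dosed patients, summarised by dose level.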

[1] = 30 patients treated with 400 mg/day

Compound: Cn1cc(-c2ccc3c(c2)ncn3-c2cc(NS(=O)(=O)C3CC3)cc(-c3ccc(F)cc3F)c2)cn1 [ODM-203]
- Hyperbilirubinaemia [1]: 36.7%
- increased blood bilirubin [1]: 50.0%
- Alopecia (Grade 3–5, all doses (n=84)): 1 (1.2) n (%)
- Arthralgia (Grade 3–5, all doses (n=84)): 2 (2.4) n (%)
- Asthenia (Grade 3–5, all doses (n=84)): 2 (2.4) n (%)
- Blood bilirubin increased (Grade 3–5, all doses (n=84)): 20 (23.8) n (%)
- Conjugated bilirubin increased (Grade 3–5, all doses (n=84)): 0 n (%)
- Decreased appetite (Grade 3–5, all doses (n=84)): 0 n (%)
- Diarrhoea (Grade 3–5, all doses (n=84)): 5 (6.0) n (%)
- Dry mouth (Grade 3–5, all doses (n=84)): 0 n (%)
- Dry skin (Grade 3–5, all doses (n=84)): 0 n (%)
- Dysgeusia (Grade 3–5, all doses (n=84)): 0 n (%)
- Epistaxis (Grade 3–5, all doses (n=84)): 0 n (%)
- Fatigue (Grade 3–5, all doses (n=84)): 5 (6.0) n (%)
- Hyperbilirubinaemia (Grade 3–5, all doses (n=84)): 16 (19.0) n (%)
- Hyperphosphataemia (Grade 3–5, all doses (n=84)): 0 n (%)
- Hypertension (Grade 3–5, all doses (n=84)): 3 (3.6) n (%)
- Jaundice (Grade 3–5, all doses (n=84)): 2 (2.4) n (%)
- Mucosal inflammation (Grade 3–5, all doses (n=84)): 0 n (%)
- Myalgia (Grade 3–5, all doses (n=84)): 2 (2.4) n (%)
- Nasal dryness (Grade 3–5, all doses (n=84)): 0 n (%)
- Nausea (Grade 3–5, all doses (n=84)): 0 n (%)
- Onycholysis (Grade 3–5, all doses (n=84)): 1 (1.2) n (%)
- Palmar-plantar eryrthodysaestesia (Grade 3–5, all doses (n=84)): 4 (4.8) n (%)
- Stomatitis (Grade 3–5, all doses (n=84)): 3 (3.6) n (%)
- Vomiting (Grade 3–5, all doses (n=84)): 0 n (%)
- Weight decreased (Grade 3–5, all doses (n=84)): 1 (1.2) n (%)
- dose reduction due to arthralgia (N=84): 2 patients
- dose reduction due to increased blood bilirubin (N=84): 2 patients
- dose reduction due to palmar-plantar erythrodysesthesia syndrome (N=84): 3 patients
- treatment interruption due to hyperbilirubinaemia (N=84): 8 patients
- treatment interruption due to increase in blood bilirubin (N=84): 16 patients
- AE leading to death (Total (N=84)): 7 (8.3) n (%)
- AE leading to discontinuation (Total (N=84)): 30 (35.7) n (%)
- AE leading to dose reduction (Total (N=84)): 9 (10.7) n (%)
- AE leading to treatment interruption (Total (N=84)): 61 (72.6) n (%)
- Alopecia (Total (N=84)): 26 (31.0) n (%)
- Any AE (Total (N=84)): 84 (100) n (%)
- Arthralgia (Total (N=84)): 28 (33.3) n (%)
- Asthenia (Total (N=84)): 25 (29.8) n (%)
- Blood bilirubin increased (Total (N=84)): 36 (42.9) n (%)
- Conjugated bilirubin increased (Total (N=84)): 11 (13.1) n (%)
- Decreased appetite (Total (N=84)): 25 (29.8) n (%)
- Diarrhoea (Total (N=84)): 42 (50.0) n (%)
- Dry mouth (Total (N=84)): 29 (34.5) n (%)
- Dry skin (Total (N=84)): 10 (11.9) n (%)
- Dysgeusia (Total (N=84)): 20 (23.8) n (%)
- Epistaxis (Total (N=84)): 28 (33.3) n (%)
- Fatigue (Total (N=84)): 23 (27.4) n (%)
- Hyperbilirubinaemia (Total (N=84)): 28 (33.3) n (%)
- Hyperphosphataemia (Total (N=84)): 20 (23.8) n (%)
- Hypertension (Total (N=84)): 14 (16.7) n (%)
- Jaundice (Total (N=84)): 27 (32.1) n (%)
- Mucosal inflammation (Total (N=84)): 10 (11.9) n (%)
- Myalgia (Total (N=84)): 11 (13.1) n (%)
- Nasal dryness (Total (N=84)): 13 (15.5) n (%)
- Nausea (Total (N=84)): 11 (13.1) n (%)
- Onycholysis (Total (N=84)): 11 (13.1) n (%)
- Palmar-plantar eryrthodysaestesia (Total (N=84)): 30 (35.7) n (%)
- Related AE (Total (N=84)): 82 (97.6) n (%)
- Related SAEs (Total (N=84)): 14 (16.7) n (%)
- Stomatitis (Total (N=84)): 34 (40.5) n (%)
- Vomiting (Total (N=84)): 9 (10.7) n (%)
- Weight decreased (Total (N=84)): 19 (22.6) n (%)
- patients with at least one AE during treatment (all doses, N=84): 84 patients
- AE leading to death (capsule 100 mg (n=1)): 0 n (%)
- AE leading to discontinuation (capsule 100 mg (n=1)): 0 n (%)
- AE leading to dose reduction (capsule 100 mg (n=1)): 0 n (%)
- AE leading to treatment interruption (capsule 100 mg (n=1)): 1 (100) n (%)
- Alopecia (capsule 100 mg (n=1)): 0 n (%)
- Any AE (capsule 100 mg (n=1)): 1 (100) n (%)
- Arthralgia (capsule 100 mg (n=1)): 0 n (%)
- Asthenia (capsule 100 mg (n=1)): 0 n (%)
- Blood bilirubin increased (capsule 100 mg (n=1)): 0 n (%)
- Conjugated bilirubin increased (capsule 100 mg (n=1)): 0 n (%)
- Decreased appetite (capsule 100 mg (n=1)): 0 n (%)
- Diarrhoea (capsule 100 mg (n=1)): 0 n (%)
- Dry mouth (capsule 100 mg (n=1)): 0 n (%)
- Dry skin (capsule 100 mg (n=1)): 0 n (%)
- Dysgeusia (capsule 100 mg (n=1)): 0 n (%)
- Epistaxis (capsule 100 mg (n=1)): 0 n (%)
- Fatigue (capsule 100 mg (n=1)): 0 n (%)
- Hyperbilirubinaemia (capsule 100 mg (n=1)): 0 n (%)
- Hyperphosphataemia (capsule 100 mg (n=1)): 0 n (%)
- Hypertension (capsule 100 mg (n=1)): 0 n (%)
- Jaundice (capsule 100 mg (n=1)): 0 n (%)
- Mucosal inflammation (capsule 100 mg (n=1)): 0 n (%)
- Myalgia (capsule 100 mg (n=1)): 0 n (%)
- Nasal dryness (capsule 100 mg (n=1)): 0 n (%)
- Nausea (capsule 100 mg (n=1)): 0 n (%)
- Onycholysis (capsule 100 mg (n=1)): 0 n (%)
- Palmar-plantar eryrthodysaestesia (capsule 100 mg (n=1)): 0 n (%)
- Related AE (capsule 100 mg (n=1)): 1 (100) n (%)
- Related SAEs (capsule 100 mg (n=1)): 0 n (%)
- Stomatitis (capsule 100 mg (n=1)): 0 n (%)
- Vomiting (capsule 100 mg (n=1)): 0 n (%)
- Weight decreased (capsule 100 mg (n=1)): 0 n (%)
- AE leading to death (capsule 200 mg (n=3)): 0 n (%)
- AE leading to discontinuation (capsule 200 mg (n=3)): 0 n (%)
- AE leading to dose reduction (capsule 200 mg (n=3)): 0 n (%)
- AE leading to treatment interruption (capsule 200 mg (n=3)): 0 n (%)
- Alopecia (capsule 200 mg (n=3)): 0 n (%)
- Any AE (capsule 200 mg (n=3)): 3 (100) n (%)
- Arthralgia (capsule 200 mg (n=3)): 0 n (%)
- Asthenia (capsule 200 mg (n=3)): 1 (33.3) n (%)
- Blood bilirubin increased (capsule 200 mg (n=3)): 0 n (%)
- Conjugated bilirubin increased (capsule 200 mg (n=3)): 0 n (%)
- Decreased appetite (capsule 200 mg (n=3)): 0 n (%)
- Diarrhoea (capsule 200 mg (n=3)): 0 n (%)
- Dry mouth (capsule 200 mg (n=3)): 0 n (%)
- Dry skin (capsule 200 mg (n=3)): 0 n (%)
- Dysgeusia (capsule 200 mg (n=3)): 0 n (%)
- Epistaxis (capsule 200 mg (n=3)): 1 (33.3) n (%)
- Fatigue (capsule 200 mg (n=3)): 0 n (%)
- Hyperbilirubinaemia (capsule 200 mg (n=3)): 0 n (%)
- Hyperphosphataemia (capsule 200 mg (n=3)): 0 n (%)
- Hypertension (capsule 200 mg (n=3)): 0 n (%)
- Jaundice (capsule 200 mg (n=3)): 0 n (%)
- Mucosal inflammation (capsule 200 mg (n=3)): 0 n (%)
- Myalgia (capsule 200 mg (n=3)): 0 n (%)
- Nasal dryness (capsule 200 mg (n=3)): 0 n (%)
- Nausea (capsule 200 mg (n=3)): 0 n (%)
- Onycholysis (capsule 200 mg (n=3)): 0 n (%)
- Palmar-plantar eryrthodysaestesia (capsule 200 mg (n=3)): 0 n (%)
- Related AE (capsule 200 mg (n=3)): 2 (66.7) n (%)
- Related SAEs (capsule 200 mg (n=3)): 0 n (%)
- Stomatitis (capsule 200 mg (n=3)): 0 n (%)
- Vomiting (capsule 200 mg (n=3)): 0 n (%)
- Weight decreased (capsule 200 mg (n=3)): 0 n (%)
- AE leading to death (capsule 400 mg (n=7)): 0 n (%)
- AE leading to discontinuation (capsule 400 mg (n=7)): 1 (14.3) n (%)
- AE leading to dose reduction (capsule 400 mg (n=7)): 1 (14.3) n (%)
- AE leading to treatment interruption (capsule 400 mg (n=7)): 4 (57.1) n (%)
- Alopecia (capsule 400 mg (n=7)): 1 (14.3) n (%)
- Any AE (capsule 400 mg (n=7)): 7 (100) n (%)
- Arthralgia (capsule 400 mg (n=7)): 1 (14.3) n (%)
- Asthenia (capsule 400 mg (n=7)): 1 (14.3) n (%)
- Blood bilirubin increased (capsule 400 mg (n=7)): 3 (42.9) n (%)
- Conjugated bilirubin increased (capsule 400 mg (n=7)): 0 n (%)
- Decreased appetite (capsule 400 mg (n=7)): 1 (14.3) n (%)
- Diarrhoea (capsule 400 mg (n=7)): 1 (14.3) n (%)
- Dry mouth (capsule 400 mg (n=7)): 1 (14.3) n (%)
- Dry skin (capsule 400 mg (n=7)): 0 n (%)
- Dysgeusia (capsule 400 mg (n=7)): 2 (28.6) n (%)
- Epistaxis (capsule 400 mg (n=7)): 1 (14.3) n (%)
- Fatigue (capsule 400 mg (n=7)): 1 (14.3) n (%)
- Hyperbilirubinaemia (capsule 400 mg (n=7)): 2 (28.6) n (%)
- Hyperphosphataemia (capsule 400 mg (n=7)): 2 (28.6) n (%)
- Hypertension (capsule 400 mg (n=7)): 0 n (%)
- Jaundice (capsule 400 mg (n=7)): 3 (42.9) n (%)
- Mucosal inflammation (capsule 400 mg (n=7)): 1 (14.3) n (%)
- Myalgia (capsule 400 mg (n=7)): 1 (14.3) n (%)
- Nasal dryness (capsule 400 mg (n=7)): 1 (14.3) n (%)
- Nausea (capsule 400 mg (n=7)): 0 n (%)
- Onycholysis (capsule 400 mg (n=7)): 0 n (%)
- Palmar-plantar eryrthodysaestesia (capsule 400 mg (n=7)): 2 (28.6) n (%)
- Related AE (capsule 400 mg (n=7)): 7 (100) n (%)
- Related SAEs (capsule 400 mg (n=7)): 0 n (%)
- Stomatitis (capsule 400 mg (n=7)): 1 (14.3) n (%)
- Vomiting (capsule 400 mg (n=7)): 1 (14.3) n (%)
- Weight decreased (capsule 400 mg (n=7)): 1 (14.3) n (%)
- AE leading to death (capsule 600 mg (n=30)): 2 (6.7) n (%)
- AE leading to discontinuation (capsule 600 mg (n=30)): 17 (56.7) n (%)
- AE leading to dose reduction (capsule 600 mg (n=30)): 1 (3.3) n (%)
- AE leading to treatment interruption (capsule 600 mg (n=30)): 22 (73.3) n (%)
- Alopecia (capsule 600 mg (n=30)): 8 (26.7) n (%)
- Any AE (capsule 600 mg (n=30)): 30 (100) n (%)
- Arthralgia (capsule 600 mg (n=30)): 11 (36.7) n (%)
- Asthenia (capsule 600 mg (n=30)): 8 (26.7) n (%)
- Blood bilirubin increased (capsule 600 mg (n=30)): 13 (43.3) n (%)
- Conjugated bilirubin increased (capsule 600 mg (n=30)): 3 (10.0) n (%)
